ChEMBL document CHEMBL1124808, “The synthesis and antiallergy activity of 1-(aryloxy)-4-(4-arylpiperazinyl)-2-butanol derivatives” (1990)

Columns and labels:
[1] = test system: Rattus norvegicus; assay: Percent change in volume of foot edema of test compound to that of positive control was determined at a dose of 31.6 mg/kg in rat; +7/-47; assay type: functional
[2] = test system: Rattus norvegicus; assay: Percent change in volume of foot edema of test compound to that of positive control was determined at a dose of 31.6 mg/kg in rat; -15/-60; assay type: functional
[3] = organism: Cavia porcellus; assay: Dose that protects 50% of guinea pig from collapse was determined in guinea pig anaphylaxis assay; assay type: functional; conditions: read-out: PD50
How it was run: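 Guinea pigs dosed by gavage (10 mL/kg) with compound in 0.5% Tween 80/water; reference theophylline 100 mg/kg po. At 1–24 h, exposed in chamber to aerosolized 1% (w/v) egg albumin at 10 L air/min for up to 5 min; protected if no collapse within 5 min. PD50 by Litchfield and Wilcoxon.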

[4] = test system: Rattus norvegicus; assay: Percent change in volume of foot edema of test compound to that of positive control was determined at a dose of 31.6 mg/kg in rat; -41/-61; assay type: functional
[5] = test system: Rattus norvegicus; assay: Percent change in volume of foot edema of test compound to that of positive control was determined at a dose of 31.6 mg/kg in rat; -85/-82; assay type: functional
[6] = test system: Rattus norvegicus; assay: Percent change in volume of foot edema of test compound to that of positive control was determined at a dose of 3.16 mg/kg in rat; -34/-79; assay type: functional
[7] = test system: Rattus norvegicus; assay: Percent change in volume of foot edema of test compound to that of positive control was determined at a dose of 10 mg/kg in rat; -50/-80; assay type: functional
[8] = test system: Rattus norvegicus; assay: Percent change in volume of foot edema of test compound to that of positive control was determined at a dose of 3.16 mg/kg in rat; -13/-73; assay type: functional
[9] = test system: Rattus norvegicus; assay: Percent change in volume of foot edema of test compound to that of positive control was determined at a dose of 10 mg/kg in rat; -38/-69; assay type: functional
[10] = test system: Rattus norvegicus; assay: Percent change in volume of foot edema of test compound to that of positive control was determined at a dose of 31.6 mg/kg in rat; -73/-68; assay type: functional
[11] = test system: Rattus norvegicus; assay: Percent change in volume of foot edema of test compound to that of positive control was determined at a dose of 10 mg/kg in rat; +3/-73; assay type: functional
[12] = test system: Rattus norvegicus; assay: Percent change in volume of foot edema of test compound to that of positive control was determined at a dose of 31.6 mg/kg in rat; -69/-78; assay type: functional
[13] = test system: Rattus norvegicus; assay: Percent change in volume of foot edema of test compound to that of positive control was determined at a dose of 10 mg/kg in rat; -26/-62; assay type: functional
[14] = test system: Rattus norvegicus; assay: Percent change in volume of foot edema of test compound to that of positive control was determined at a dose of 31.6 mg/kg in rat; -49/-78; assay type: functional
[15] = test system: Rattus norvegicus; assay: Percent change in volume of foot edema of test compound to that of positive control was determined at a dose of 31.6 mg/kg in rat; -26/-74; assay type: functional
[16] = test system: Rattus norvegicus; assay: Percent change in volume of foot edema of test compound to that of positive control was determined at a dose of 10 mg/kg in rat; -54/-72; assay type: functional
[17] = test system: Rattus norvegicus; assay: Percent change in volume of foot edema of test compound to that of positive control was determined at a dose of 31.6 mg/kg in rat; -60/-74; assay type: functional
[18] = test system: Rattus norvegicus; assay: Oral Antiallergic activity in the passive foot anaphylaxis (PFA) assay of various amines at the dose of 3.16 mg/kg; -4/-78; assay type: functional
[19] = test system: Rattus norvegicus; assay: Percent change in volume of foot edema of test compound to that of positive control was determined at a dose of 31.6 mg/kg in rat; -25/-93
[20] = test system: Rattus norvegicus; assay: Percent change in volume of foot edema of test compound to that of positive control was determined at a dose of 31.6 mg/kg in rat; -57/-83; assay type: functional
[21] = test system: Rattus norvegicus; assay: Percent change in volume of foot edema of test compound to that of positive control was determined at a dose of 10 mg/kg in rat; -39/-72; assay type: functional
[22] = test system: Rattus norvegicus; assay: Percent change in volume of foot edema of test compound to that of positive control was determined at a dose of 31.6 mg/kg in rat; -65/-69; assay type: functional
[23] = test system: Rattus norvegicus; assay: Percent change in volume of foot edema of test compound to that of positive control was determined at a dose of 10 mg/kg in rat; -29/-62; assay type: functional
[24] = test system: Rattus norvegicus; assay: Percent change in volume of foot edema of test compound to that of positive control was determined at a dose of 31.6 mg/kg in rat; -65/-78; assay type: functional
[25] = test system: Rattus norvegicus; assay: Percent change in volume of foot edema of test compound to that of positive control was determined at a dose of 10 mg/kg in rat; -43/-77; assay type: functional
[26] = test system: Rattus norvegicus; assay: Percent change in volume of foot edema of test compound to that of positive control was determined at a dose of 3.16 mg/kg in rat; -18/-77; assay type: functional
[27] = test system: Rattus norvegicus; assay: Percent change in volume of foot edema of test compound to that of positive control was determined at a dose of 31.6 mg/kg in rat; -88/-63; assay type: functional
[28] = test system: Rattus norvegicus; assay: Percent change in volume of foot edema of test compound to that of positive control was determined at a dose of 10 mg/kg in rat; -53/-77; assay type: functional
[29] = test system: Rattus norvegicus; assay: Percent change in volume of foot edema of test compound to that of positive control was determined at a dose of 31.6 mg/kg in rat; -79/-65; assay type: functional
[30] = test system: Rattus norvegicus; assay: Percent change in volume of foot edema of test compound to that of positive control was determined at a dose of 10 mg/kg in rat; +22/-73; assay type: functional
[31] = test system: Rattus norvegicus; assay: Percent change in volume of foot edema of test compound to that of positive control was determined at a dose of 31.6 mg/kg in rat; -87/-83; assay type: functional
[32] = test system: Rattus norvegicus; assay: Percent change in volume of foot edema of test compound to that of positive control was determined at a dose of 10 mg/kg in rat; -38/-88; assay type: functional
[33] = test system: Rattus norvegicus; assay: Percent change in volume of foot edema of test compound to that of positive control was determined at a dose of 10 mg/kg in rat; -40/-81; assay type: functional
[34] = test system: Rattus norvegicus; assay: Percent change in volume of foot edema of test compound to that of positive control was determined at a dose of 31.6 mg/kg in rat; -79/-81; assay type: functional

OC(CCN1CCc2ccccc2C1)COc1ccccc1 (centres undefined)
PFA [1]: 7

CN(C)CCOC(c1ccccc1)c1ccccc1 [DIPHENHYDRAMINE]
PFA [2]: -15
ED50 [3]: 23.3 mg/kg

CN(CCC(O)COc1ccccc1)CCN(C)c1ccccc1.O=C(O)C(=O)O (centres undefined)
PFA [4]: -41

Cc1ccc(N2CCN(CCC(O)COc3ccccc3)CC2)cc1 (centres undefined)
PFA [5]: -85
PFA [6]: -34
PFA [7]: -50

NC(=O)c1ccc(OCC(O)CCN2CCN(c3ccccn3)CC2)cc1 (centres undefined)
PFA [8]: -13
PFA [9]: -38
PFA [10]: -73

COc1cccc(N2CCN(CCC(O)COc3ccccc3)CC2)c1 (centres undefined)
PFA [11]: 3
PFA [12]: -69

OC(CCN1CCN(c2ccccc2)CC1)COc1cccc(C(F)(F)F)c1 (centres undefined)
PFA [13]: -26
PFA [14]: -49

COc1cc(N2CCN(CCC(O)COc3ccccc3)CC2)cc(OC)c1OC.O=C(O)C(=O)O (centres undefined)
PFA [15]: -26

Cc1ccc(N2CCN(CCC(O)COc3ccc(Cl)cc3)CC2)cc1.Cl (centres undefined)
PFA [16]: -54
PFA [17]: -60
PFA [18]: -4

CC(=O)c1ccc(OCC(O)CCN2CCN(c3ccccc3)CC2)cc1.Cl.Cl (centres undefined)
PFA [19]: -25

CC(C)(C)c1ccc(OCC(O)CCN2CCN(c3ccccc3)CC2)cc1.Cl (centres undefined)
PFA [20]: -57
PFA [21]: -39

OC(CCN1CCN(c2ccccc2)CC1)COc1ccc(-c2ccccc2)cc1 (centres undefined)
PFA [22]: -65
PFA [23]: -29

OC(CCN1CCN(c2ccc(Cl)cc2)CC1)COc1ccccc1 (centres undefined)
PFA [24]: -65
PFA [25]: -43

OC(CCN1CCN(c2ccc(F)cc2)CC1)COc1ccccc1 (centres undefined)
PFA [26]: -18
PFA [27]: -88
PFA [28]: -53

COc1ccccc1N1CCN(CCC(O)COc2ccccc2)CC1 (centres undefined)
PFA [29]: -79
PFA [30]: 22

CC(=O)c1ccc(N2CCN(CCC(O)COc3ccc(F)cc3)CC2)cc1 (centres undefined)
PFA [31]: -87
PFA [32]: -38

COc1ccc(N2CCN(CCC(O)COc3ccc(Cl)cc3)CC2)cc1.Cl.Cl (centres undefined)
PFA [33]: -40
PFA [34]: -79
